pIC50, pKi: −log10 of the molar value. Where a SMILES comes first, the peptide text is derived from it. [ ]: non-standard residue; d: D form. The star is where a group is joined. Dmt = Cc1cc(O)cc(C)c1C[C@H](N)C(=O)O; Tic = O=C(O)[C@@H]1Cc2ccccc2CN1; Cbz = O=C(OCc1ccccc1)*
What was measured:
[1] = Inhibition constant against synaptosomal Mu opioid receptor
Summary of the method: (§1)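 Competitive binding on synaptosomal membranes from several separate preparations, run as independent duplicate assays with five to eight peptide doses each. Ki derived by the Cheng–Prusoff relation. Values reported as mean ± SE with n repetitions.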

[2] = Inhibition constant against synaptosomal Delta Opioid Receptor; summary of the method: as §1
[3] = target: T1, Delta-type opioid receptor (Mus musculus, UniProt P32300); assay: Agonistic activity against delta opioid receptor of mouse vas deferens assay; type: functional, tissue-based
T1 sequence (P32300 whole entry): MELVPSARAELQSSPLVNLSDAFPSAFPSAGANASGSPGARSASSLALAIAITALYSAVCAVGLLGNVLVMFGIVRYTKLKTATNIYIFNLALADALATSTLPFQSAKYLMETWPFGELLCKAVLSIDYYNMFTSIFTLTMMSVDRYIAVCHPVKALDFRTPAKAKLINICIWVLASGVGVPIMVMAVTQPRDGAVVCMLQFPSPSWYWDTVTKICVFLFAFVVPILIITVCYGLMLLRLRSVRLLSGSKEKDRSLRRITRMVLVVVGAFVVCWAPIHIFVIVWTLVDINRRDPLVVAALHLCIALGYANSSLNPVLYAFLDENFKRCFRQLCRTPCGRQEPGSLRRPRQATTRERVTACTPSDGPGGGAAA
Summary of the method: (§2)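 Electrically stimulated isolated tissue: guinea pig ileum for μ and mouse vas deferens for δ. Agonist IC50 taken from dose–response curves. Values are mean ± SE from at least five fresh tissue samples.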

Mu-type opioid receptor = Mu-type opioid receptor (Cavia porcellus, UniProt P97266); assay: Agonist activity against mu opioid receptor of guinea pig ileum; type: functional, tissue-based; summary of the method: as §2
Chain of Mu-type opioid receptor (P97266 whole entry): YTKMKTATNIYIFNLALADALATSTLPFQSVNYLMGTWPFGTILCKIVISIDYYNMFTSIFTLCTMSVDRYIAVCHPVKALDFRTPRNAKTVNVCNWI

[4] = target: Opioid receptors; mu & delta (Homo sapiens) (UniProt P41143+P35372); assay: Selectivity for synaptosomal Mu rather than Delta Opioid Receptors; type: protein assay
Chain of Opioid receptors; mu & delta (Homo sapiens) (P35372 whole entry, looked up): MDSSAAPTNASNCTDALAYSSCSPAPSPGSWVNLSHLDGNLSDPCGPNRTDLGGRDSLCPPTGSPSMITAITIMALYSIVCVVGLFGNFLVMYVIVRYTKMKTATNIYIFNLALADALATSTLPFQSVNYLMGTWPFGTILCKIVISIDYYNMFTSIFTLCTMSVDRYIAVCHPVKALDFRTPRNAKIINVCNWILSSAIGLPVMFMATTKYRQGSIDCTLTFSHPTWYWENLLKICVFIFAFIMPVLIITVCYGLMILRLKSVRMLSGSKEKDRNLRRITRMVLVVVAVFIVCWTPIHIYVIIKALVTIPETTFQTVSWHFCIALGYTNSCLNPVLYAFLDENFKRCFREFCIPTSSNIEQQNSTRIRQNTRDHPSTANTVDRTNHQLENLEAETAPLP
Chain of Opioid receptors; mu & delta (Homo sapiens) (P41143 whole entry, looked up): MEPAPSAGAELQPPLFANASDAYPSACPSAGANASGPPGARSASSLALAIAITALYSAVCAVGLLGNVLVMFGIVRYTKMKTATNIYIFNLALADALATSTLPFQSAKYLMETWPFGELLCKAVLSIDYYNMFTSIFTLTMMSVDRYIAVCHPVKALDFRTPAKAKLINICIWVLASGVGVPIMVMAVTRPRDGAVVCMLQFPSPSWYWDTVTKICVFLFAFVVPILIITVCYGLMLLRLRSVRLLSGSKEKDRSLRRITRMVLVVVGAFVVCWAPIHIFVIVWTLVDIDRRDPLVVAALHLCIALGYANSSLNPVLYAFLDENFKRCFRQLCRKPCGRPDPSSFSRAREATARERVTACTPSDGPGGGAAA

[5] = target: T1, Delta-type opioid receptor; assay: Antagonist activity in mouse vas deferens assay; type: functional, tissue-based; settings: read-out: pA2 (converted)
Summary of the method: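 Electrically stimulated mouse vas deferens, with deltorphin C as the δ agonist. Antagonism expressed as pA2: the negative log of the molar antagonist concentration that doubles the agonist concentration needed to restore the original submaximal response.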

In the case of `Cc1cc(O)cc(C)c1C[C@H](N)C(=O)N[C@H](CCC/N=C(/N)N[N+](=O)[O-])C(=O)N[C@@H](Cc1ccccc1)C(=O)N[C@@H](CCCCNC(=O)OCc1ccccc1)C(=O)O`, the pKi [1] was 8.84, the pKi [2] was 7.32 and the pIC50 [3] was 6.17. The pIC50 (Mu-type opioid receptor) was 7.20.

With `Cc1cc(O)cc(C)c1C[C@H](N)C(=O)N[C@H](CCCN=C(N)N[N+](=O)[O-])C(=O)N[C@@H](Cc1ccccc1)C(=O)N[C@@H](CCCCNC(=O)OCc1ccccc1)C(N)=O` the pKi [1] was 9.82, the pKi [2] was 7.62 and the pIC50 [3] was 8.77. For the same compound, the pIC50 (Mu-type opioid receptor) was 9.29.

Compound `Cc1cc(O)cc(C)c1C[C@H](N)C(=O)N1Cc2ccccc2C[C@H]1C(=O)N[C@@H](Cc1ccccc1)C(=O)N[C@@H](CCCCNC(=O)OCc1ccccc1)C(N)=O` (H-[Dmt][Tic]FK(Cbz)-NH2) has a pKi [1] of 8.94, a pKi [2] of 9.64 and a Selectivity [4] of 5. It also gave a pIC50 [3] of less than 5.00, a pIC50 (Mu-type opioid receptor) of 5.72 and a Kb [5] of 3.8 nM.

Work on `Cc1cc(O)cc(C)c1C[C@H](N)C(=O)N1Cc2ccccc2C[C@H]1C(=O)N[C@@H](Cc1ccccc1)C(=O)N[C@@H](CCCCNC(=O)OCc1ccccc1)C(=O)O` (H-[Dmt][Tic]FK(Cbz)-OH) yielded a Selectivity [4] of 145, a pIC50 [3] of less than 5.00 and a pIC50 (Mu-type opioid receptor) of less than 5.00. The Kb [5] was 0.00372 nM.

Source: ChEMBL document CHEMBL1145172, “From the potent and selective mu opioid receptor agonist H-Dmt-d-Arg-Phe-Lys-NH(2) to the potent delta antagonist H-Dmt-Tic-Phe-Lys(Z)-OH” (J Med Chem, 2005)
